Results as given in ChEMBL document CHEMBL1149773, “Synthesis, determination of the lipophilicity, anticancer and antimicrobial properties of some fused 1,2,4-triazole derivatives” (Eur J Med Chem, 2008).
Converted amounts (≈) assume the structure as drawn.

Tests used:
[1] = system: Streptococcus agalactiae; test: Antimicrobial activity against Streptococcus agalactiae at 200 ug/mL by disc-diffusion method; type: functional; conditions: read-out: IZ
Method in brief: (§1)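 Kirby–Bauer disc diffusion: 5 mm paper discs soaked in compound solution in DMSO (100 or 200 µg/mL; reference drugs 200 µg/mL) and laid on inoculated Mueller-Hinton agar (bacteria) or Sabouraud agar (C. albicans, Aspergillus). DMSO discs were the control. Plates ran 24 h at 35 °C. Inhibition zone diameter was scored 0–10 mm R, 11–16 mm I, 17–25 mm S; triplicate.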

[2] = system: Proteus vulgaris; test: Antimicrobial activity against Proteus vulgaris at 100 ug/mL by disc-diffusion method; type: functional; conditions: read-out: IZ; method in brief: as §1
[3] = Lipophilicity, log kw in methanol aqueous system at pH 3.5; type: physicochemical
Method in brief: (§2)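 RP-HPLC on an octadecyl silica column (150 × 4.6 mm, 5 µm) at 22 ± 1 °C, flow 1.0 mL min⁻¹, UV detection at 254 nm. Mobile phase was methanol, acetonitrile or dioxane with water and 0.01 M phosphate buffer pH 3.5 containing 0.05 M DEA. log k_W was extrapolated to pure water by regression.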

[4] = system: Klebsiella aerogenes; test: Antimicrobial activity against Enterobacter aerogenes at 200 ug/mL by disc-diffusion method; type: functional; conditions: read-out: IZ; method in brief: as §1
[5] = system: Aspergillus sp.; test: Antimicrobial activity against Aspergillus sp. at 200 ug/mL by disc-diffusion method; type: functional; conditions: read-out: IZ; method in brief: as §1
[6] = system: Candida albicans; test: Antimicrobial activity against Candida albicans ATCC 10231 at 200 ug/mL by disc-diffusion method; type: functional; conditions: read-out: IZ; method in brief: as §1
[7] = system: Staphylococcus epidermidis; test: Antimicrobial activity against Staphylococcus epidermidis at 100 ug/mL by disc-diffusion method; type: functional; conditions: read-out: IZ; method in brief: as §1
[8] = system: Aspergillus sp.; test: Antimicrobial activity against Aspergillus sp. at 100 ug/mL by disc-diffusion method; type: functional; conditions: read-out: IZ; method in brief: as §1
[9] = system: Pseudomonas aeruginosa; test: Antimicrobial activity against Pseudomonas aeruginosa ATCC 27853 after 24 hrs by microdilution assay; type: functional; conditions: ATCC 27853, 24 h
[10] = system: Klebsiella pneumoniae; test: Antimicrobial activity against Klebsiella pneumoniae at 200 ug/mL by disc-diffusion method; type: functional; conditions: read-out: IZ; method in brief: as §1
[11] = system: Streptococcus pyogenes; test: Antimicrobial activity against Streptococcus pyogenes at 200 ug/mL by disc-diffusion method; type: functional; conditions: read-out: IZ; method in brief: as §1
[12] = system: Streptococcus pyogenes; test: Antimicrobial activity against Streptococcus pyogenes at 100 ug/mL by disc-diffusion method; type: functional; conditions: read-out: IZ; method in brief: as §1
[13] = system: Staphylococcus aureus; test: Antimicrobial activity against Staphylococcus aureus ATCC 25923 at 100 ug/mL by disc-diffusion method; type: functional; conditions: read-out: IZ; method in brief: as §1
[14] = system: Klebsiella pneumoniae; test: Antimicrobial activity against Klebsiella pneumoniae at 100 ug/mL by disc-diffusion method; type: functional; conditions: read-out: IZ; method in brief: as §1
[15] = system: Klebsiella aerogenes; test: Antimicrobial activity against Enterobacter aerogenes at 100 ug/mL by disc-diffusion method; type: functional; conditions: read-out: IZ; method in brief: as §1
[16] = system: Proteus vulgaris; test: Antimicrobial activity against Proteus vulgaris at 200 ug/mL by disc-diffusion method; type: functional; conditions: read-out: IZ; method in brief: as §1
[17] = system: Staphylococcus aureus; test: Antimicrobial activity against Staphylococcus aureus ATCC 25923 at 200 ug/mL by disc-diffusion method; type: functional; conditions: read-out: IZ; method in brief: as §1
[18] = system: Candida albicans; test: Antimicrobial activity against Candida albicans ATCC 10231 at 100 ug/mL by disc-diffusion method; type: functional; conditions: read-out: IZ; method in brief: as §1
[19] = system: Streptococcus agalactiae; test: Antimicrobial activity against Streptococcus agalactiae at 100 ug/mL by disc-diffusion method; type: functional; conditions: read-out: IZ; method in brief: as §1
[20] = system: Escherichia coli; test: Antimicrobial activity against Escherichia coli ATCC 25922 at 200 ug/mL by disc-diffusion method; type: functional; conditions: read-out: IZ; method in brief: as §1
[21] = system: Pseudomonas aeruginosa; test: Antimicrobial activity against Pseudomonas aeruginosa ATCC 27853 at 100 ug/mL by disc-diffusion method; type: functional; conditions: read-out: IZ; method in brief: as §1
[22] = system: Pseudomonas aeruginosa; test: Antimicrobial activity against Pseudomonas aeruginosa ATCC 27853 at 200 ug/mL by disc-diffusion method; type: functional; conditions: read-out: IZ; method in brief: as §1
[23] = system: Staphylococcus epidermidis; test: Antimicrobial activity against Staphylococcus epidermidis at 200 ug/mL by disc-diffusion method; type: functional; conditions: read-out: IZ; method in brief: as §1
[24] = Lipophilicity, log kw in acetonitrile aqueous system at pH 3.5; type: physicochemical; method in brief: as §2
[25] = Lipophilicity, log kw in dioxane aqueous system at pH 3.5; type: physicochemical; conditions: buffer; method in brief: as §2
[26] = system: Escherichia coli; test: Antimicrobial activity against Escherichia coli ATCC 25922 at 100 ug/mL by disc-diffusion method; type: functional; conditions: read-out: IZ; method in brief: as §1
[27] = system: Candida albicans; test: Antimicrobial activity against Candida albicans ATCC 10231 after 24 hrs by microdilution assay; type: functional; conditions: ATCC 10231, 24 h

SMILES | zone of inhibition at 200 µg/mL [1] [mm] | zone of inhibition at 100 µg/mL [2] [mm] | zone of inhibition at 200 µg/mL [4] [mm] | zone of inhibition at 200 µg/mL [5] [mm] | zone of inhibition at 200 µg/mL [6] [mm] | zone of inhibition at 100 µg/mL [7] [mm] | zone of inhibition at 100 µg/mL [8] [mm] | zone of inhibition at 200 µg/mL [10] [mm] | zone of inhibition at 200 µg/mL [11] [mm] | zone of inhibition at 100 µg/mL [12] [mm] | zone of inhibition at 100 µg/mL [13] [mm] | zone of inhibition at 100 µg/mL [14] [mm] | zone of inhibition at 100 µg/mL [15] [mm] | zone of inhibition at 200 µg/mL [16] [mm] | zone of inhibition at 200 µg/mL [17] [mm] | zone of inhibition at 100 µg/mL [18] [mm] | zone of inhibition at 100 µg/mL [19] [mm] | zone of inhibition at 200 µg/mL [20] [mm] | zone of inhibition at 100 µg/mL [21] [mm] | zone of inhibition at 200 µg/mL [22] [mm] | further results
Clc1ccc(OCc2nnc3n2CCN3c2ccc(Cl)c(Cl)c2)c(Cl)c1 | 0 | 11 | 11 | 0 | 0 | 0 | 0 | 11 | 0 | 0 | 0 | 0 | 0 | 17 | 0 | 0 | 0 | 0 | 11 | 17 | logKw [3]: 6; MIC [9]: 36.3 µM (≈ 15.6 µg/mL); zone of inhibition at 200 µg/mL [23]: 0 mm; logKw [24]: 3.32; logKw [25]: 4.61; zone of inhibition at 100 µg/mL [26]: 0 mm
Sc1nnc2n1CCN2c1ccc(Cl)cc1 | 0 | 0 | 0 | 0 | 17 | 0 | 0 | 0 | 0 | 0 | 0 | 0 | 0 | 0 | 0 | 17 | 0 | 0 | 0 | 0 | MIC [27]: 30.9 µM (≈ 7.81 µg/mL); zone of inhibition at 200 µg/mL [23]: 0 mm; logKw [25]: -0.09; zone of inhibition at 100 µg/mL [26]: 0 mm
